The subject of series [1] is Trypanosoma cruzi. The series can be described thus: Antitrypanosomal activity against Trypanosoma cruzi MHOM/Pe/2011/Arequipa DTU 5 trypamastigotes infected in Balb/c mouse assessed as reduction in parasitaemia reactivation in muscle tissue at 100 mg/kg, po pretreated once daily for 5 consecutive days starting from day 75 post infection followed by cyclophosphamide-induced immunosuppression on day 100 post infection every 4 days for a maximum of 3 doses measured on day 127 post infection by PCR method. Type of series: functional. On the set-up: scale not given: the % may be the effect or the level left.

Series [2] deals with Trypanosoma cruzi. As to the kind of experiment: Antitrypanosomal activity against Trypanosoma cruzi MHOM/Pe/2011/Arequipa DTU 5 trypamastigotes infected in Balb/c mouse assessed as reduction in parasitaemia reactivation in bone marrow tissue at 100 mg/kg, po pretreated once daily for 5 consecutive days starting from day 75 post infection followed by cyclophosphamide-induced immunosuppression on day 100 post infection every 4 days for a maximum of 3 doses measured on day 127 post infection by PCR method. Type of series: functional. On the set-up: scale not given: the % may be the effect or the level left. The method, boiled down: (§1)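 Necropsy on day 127 pi after oral treatment and cyclophosphamide immunosuppression. Tissue DNA was amplified by PCR targeting the ~300 bp T. cruzi SOD gene, 200 nM each primer, 30 cycles with 55.5 °C annealing. Products run on 2 % agarose; positive organs counted out of six mice.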

The subject of series [3] is Trypanosoma cruzi. The series can be described thus: Antitrypanosomal activity against Trypanosoma cruzi MHOM/Pe/2011/Arequipa DTU 5 trypamastigotes infected in Balb/c mouse assessed as parasitaemia reactivation at 100 mg/kg, po pretreated once daily for 5 consecutive days starting from day 75 post infection followed by cyclophosphamide-induced immunosuppression on day 100 post infection every 4 days for a maximum of 3 doses measured up to 1 week post immunosuppression by Neubauer chamber method. It is filed as functional.

Series [4] has as its system Mus musculus. As to the kind of experiment: Hepatotoxicity in Balb/c mouse infected with Trypanosoma cruzi MHOM/Pe/2011/Arequipa DTU 5 trypamastigotes assessed as increase in ratio of serum ALT to GPT level at […], po once daily for 5 consecutive days starting from day 10 post infection measured on day 16 post infection by biochemical analysis relative to control. To be noted: in vivo. It is filed as toxicity, organism-based.

In series [5] the test system is Mus musculus. The series can be described thus: Cardiotoxicity in Balb/c mouse infected with Trypanosoma cruzi MHOM/Pe/2011/Arequipa DTU 5 trypamastigotes assessed as decrease in ratio of creatine kinase in muscle to brain at 20 mg/kg, po once daily for 5 consecutive days starting from day 75 post infection measured on day 81 post infection by biochemical analysis relative to control. Type of series: toxicity, organism-based. On the set-up: scale not given: the % may be the effect or the level left. The note with it: in vivo. The method, boiled down:
(§2)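 Serum clinical chemistry in Arequipa-infected female BALB/c mice. Oral 20 mg·kg-1 per day for 5 days, started day 10 or day 75 pi. Samples taken at day 16 pi or day 81 pi, and on necropsy day. Markers: CK-MB and LDH (U/L), AST, ALT and alkaline phosphatase (U/L), total bilirubin. Results scored relative to infected untreated controls; uninfected reference n = 15.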

For series [6], the system named is Trypanosoma cruzi. As to the kind of experiment: Antitrypanosomal activity against Trypanosoma cruzi MHOM/Pe/2011/Arequipa DTU 5 trypamastigotes infected in Balb/c mouse assessed as reduction in parasitaemia reactivation at 20 mg/kg, po pretreated once daily for 5 consecutive days starting from day 75 post infection followed by cyclophosphamide-induced immunosuppression on day 100 post infection every 4 days for a maximum of 3 doses measured up to 1 week post immunosuppression by Neubauer chamber method. On the set-up: scale not given: the % may be the effect or the level left. It is filed as functional. The method, boiled down: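 Female BALB/c mice (8-10 weeks, 20-25 g), groups of six, infected i.p. with 5 x 10^5 bloodstream trypomastigotes in 0.2 mL PBS; oral dosing 20 mg·kg-1 per day for 5 days in 5% DMSO/0.5% HPMC vehicle. After day 100 pi, cyclophosphamide 200 mg·kg-1 i.p. every 4 days, up to three doses. Within 1 week after the last dose, fresh-blood bloodstream trypomastigotes counted in a Neubauer chamber. Reactivation expressed relative to untreated infected controls.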

The subject of series [7] is Mus musculus. The series can be described thus: Hepatotoxicity in Balb/c mouse infected with Trypanosoma cruzi MHOM/Pe/2011/Arequipa DTU 5 trypamastigotes assessed as increase in total bilirubin level at 20 mg/kg, po once daily for 5 consecutive days starting from day 75 post infection measured on day 81 post infection by biochemical analysis relative to control. Type of series: toxicity, organism-based. The note with it: in vivo.

The test system of series [8] is Mus musculus. As to the kind of experiment: Cardiotoxicity in Balb/c mouse infected with Trypanosoma cruzi MHOM/Pe/2011/Arequipa DTU 5 trypamastigotes assessed as change in ratio of creatine kinase in muscle to brain at 20 mg/kg, po once daily for 5 consecutive days starting from day 10 post infection measured on day 127 post infection by biochemical analysis relative to control. It is filed as toxicity, organism-based. To be noted: in vivo. The method, boiled down: as §2

Series [9] has as its system Mus musculus. The series can be described thus: Hepatotoxicity in Balb/c mouse infected with Trypanosoma cruzi MHOM/Pe/2011/Arequipa DTU 5 trypamastigotes assessed as change in ratio of serum ALT to GPT level at 20 mg/kg, po once daily for 5 consecutive days starting from day 75 post infection measured on day 127 post infection by biochemical analysis relative to control. It is filed as toxicity, organism-based. The note with it: in vivo. The method, boiled down:
as §2

The test system of series [10] is Mus musculus. As to the kind of experiment: Nephrotoxicity in Balb/c mouse infected with Trypanosoma cruzi MHOM/Pe/2011/Arequipa DTU 5 trypamastigotes assessed as decrease in uric acid level in serum at 20 mg/kg, po once daily for 5 consecutive days starting from day 75 post infection measured on day 127 post infection by biochemical analysis relative to control. Type of series: toxicity, organism-based. On the set-up: scale not given: the % may be the effect or the level left. The note with it: in vivo.

For series [11], the system named is Mus musculus. As to the kind of experiment: Hepatotoxicity in Balb/c mouse infected with Trypanosoma cruzi MHOM/Pe/2011/Arequipa DTU 5 trypamastigotes assessed as change in alkaline phosphatase level at 20 mg/kg, po once daily for 5 consecutive days starting from day 10 post infection measured on day 127 post infection by biochemical analysis relative to control. Type of series: toxicity, organism-based. To be noted: in vivo. The method in brief: as §2

For series [12], the system named is Trypanosoma cruzi. As to the kind of experiment: Antitrypanosomal activity against Trypanosoma cruzi MHOM/Pe/2011/Arequipa DTU 5 trypamastigotes infected in Balb/c mouse assessed as reduction in parasitaemia reactivation in brain tissue at 20 mg/kg, po pretreated once daily for 5 consecutive days starting from day 10 post infection followed by cyclophosphamide-induced immunosuppression on day 100 post infection every 4 days for a maximum of 3 doses measured on day 127 post infection by PCR method. Type of series: functional. On the set-up: scale not given: the % may be the effect or the level left. The method in brief: as §1

Series [13] concerns Trypanosoma cruzi. The series can be described thus: Antitrypanosomal activity against Trypanosoma cruzi MHOM/Pe/2011/Arequipa DTU 5 trypamastigotes infected in Balb/c mouse assessed as reduction in parasitaemia reactivation in esophagus tissue at 20 mg/kg, po pretreated once daily for 5 consecutive days starting from day 10 post infection followed by cyclophosphamide-induced immunosuppression on day 100 post infection every 4 days for a maximum of 3 doses measured on day 127 post infection by PCR method. It is filed as functional. On the set-up: scale not given: the % may be the effect or the level left. The method, boiled down: as §1

Series [14] relates to Mus musculus. The series can be described thus: Nephrotoxicity in Balb/c mouse infected with Trypanosoma cruzi MHOM/Pe/2011/Arequipa DTU 5 trypamastigotes assessed as decrease in urea level in serum at 20 mg/kg, po once daily for 5 consecutive days starting from day 75 post infection measured on day 127 post infection by biochemical analysis relative to control. Type of series: toxicity, organism-based. On the set-up: scale not given: the % may be the effect or the level left. The note with it: in vivo.

Series [15] deals with Mus musculus. The series can be described thus: Hepatotoxicity in Balb/c mouse infected with Trypanosoma cruzi MHOM/Pe/2011/Arequipa DTU 5 trypamastigotes assessed as change in ratio of serum ALT to GPT level at 20 mg/kg, po once daily for 5 consecutive days starting from day 10 post infection measured on day 127 post infection by biochemical analysis relative to control. The note with it: in vivo. It is filed as toxicity, organism-based. The method in brief:
as §2

Series [16] relates to Mus musculus. The series can be described thus: Nephrotoxicity in Balb/c mouse infected with Trypanosoma cruzi MHOM/Pe/2011/Arequipa DTU 5 trypamastigotes assessed as increase in urea level in serum at […], po once daily for 5 consecutive days starting from day 75 post infection measured on day 127 post infection by biochemical analysis relative to control. Type of series: toxicity, organism-based. To be noted: in vivo.

From ChEMBL document CHEMBL4118256, “Second Generation of Mannich Base-Type Derivatives with in Vivo Activity against Trypanosoma cruzi” (J Med Chem, 2018) come the findings set out here.

As to `COc1ccc(C(=O)CCN2CCN(c3ccc(Cl)cc3)CC2)cc1`, the Activity in the series with Trypanosoma cruzi [1] was determined as 78%; in the series with Trypanosoma cruzi [2] it was 78%; in the series with Trypanosoma cruzi [3], 20%.
`COc1ccc(C(=O)CCN2CCN(c3ccc([N+](=O)[O-])cc3)CC2)cc1`: in the series on Mus musculus [4], the Activity is given as more than 40%.
As for `O=C(Cn1ccnc1[N+](=O)[O-])NCc1ccccc1` [BENZNIDAZOLE], the Activity result is “<= 10%” in the series with Mus musculus [5]; 51% in the series with Trypanosoma cruzi [6]; “<= 30%” in the series on Mus musculus [7]; less than 10% in the series with Mus musculus [8]; less than 10% in the series with Mus musculus [9]; “<= 20%” in the series on Mus musculus [10]. Further, the Activity with Mus musculus [11] is listed as less than 10%; in the series on Trypanosoma cruzi [12], 33%; in the series on Trypanosoma cruzi [13], 33%; in the series on Mus musculus [14], “<= 30%”; in the series on Mus musculus [15], less than 10%.
Consider `COc1ccc(C(=O)CCN2CCN(c3ccc(F)cc3)CC2)cc1`, for which, in the series with Mus musculus [16], the Activity result is given as “<= 10%”.
